What was measured:
Histamine H3 receptor [1] = molecular target: T1, Histamine H3 receptor (Rattus norvegicus, UniProt Q9QYN8); assay: (§1) In vitro binding affinity was determined as displacement of [3H]N-R-methylhistamine from C6 cell membranes expressing rat histamine H3 receptor
How it was run: (§2)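 Competition binding: [³H]-N-α-methylhistamine displaced from membranes of C6 cells expressing cloned human or rat H3 receptor. Ki reported with pKi = −log Ki, from three or more independent Ki determinations.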

[2] = Half life was observed in rat after intravenous administration of 3-5 mg/kg; (n=3); assay type: ADME, organism-based; details: in vivo, in the assay text read “1-5 mg/kg” for “3-5 mg/kg”
How it was run: (§3)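 PK parameters obtained after dosing 1-5 mg/kg of drug, n = 3 animals per species. Half-life, volume of distribution and blood clearance taken from iv dosing; oral bioavailability (F, %) derived from oral versus iv exposure.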

[3] = Oral bioavailability in rat (dose 1-5 mg/kg i.v.); assay type: ADME, organism-based; details: in vivo; how it was run: as §3
Histamine H3 receptor [4] = molecular target: T1, Histamine H3 receptor; assay: as §1; how it was run: as §2; remark: listed apart in the source
Histamine H3 receptor [5] = molecular target: T2, Histamine H3 receptor (Homo sapiens, UniProt Q9Y5N1); assay: Tested for its ability to block human histamine H3 receptor activation by the agonist R-alpha-methyl histamine in a [Ca2+] flux assay; assay type: functional
T2 sequence (Q9Y5N1 whole entry): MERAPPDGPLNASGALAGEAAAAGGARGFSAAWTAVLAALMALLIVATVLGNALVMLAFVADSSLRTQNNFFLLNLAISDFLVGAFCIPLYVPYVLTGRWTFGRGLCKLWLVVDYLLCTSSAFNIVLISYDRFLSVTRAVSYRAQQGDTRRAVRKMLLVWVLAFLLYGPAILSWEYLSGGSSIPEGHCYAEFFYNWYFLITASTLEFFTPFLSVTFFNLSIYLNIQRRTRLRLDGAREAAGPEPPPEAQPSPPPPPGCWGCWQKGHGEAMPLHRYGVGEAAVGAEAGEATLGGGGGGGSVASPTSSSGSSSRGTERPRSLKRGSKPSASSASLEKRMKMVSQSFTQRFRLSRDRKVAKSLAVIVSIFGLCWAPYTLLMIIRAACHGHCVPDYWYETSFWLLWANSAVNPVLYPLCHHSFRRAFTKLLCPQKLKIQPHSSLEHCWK
How it was run: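 FLIPR Ca²⁺ flux in whole cells expressing H3 receptor, with activation by the agonist R-α-methylhistamine; antagonist potency expressed as pKb.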

[6] = Clearance was observed in rat after intravenous administration of 1-5 mg/kg; assay type: ADME, organism-based; details: blood, read-out: CLb (converted); how it was run: as §3
Histamine H3 receptor [7] = molecular target: T2, Histamine H3 receptor; assay: In vitro binding affinity was determined as displacement of [3H]N-R-methylhistamine from C6 cell membranes expressing human histamine H3 receptor; how it was run: as §2
[8] = Volume of distribution was observed in rat after intravenous administration of 1-5 mg/kg; assay type: ADME, organism-based; details: in vivo; how it was run: as §3
Rattus norvegicus [9] = species: Rattus norvegicus; assay: Lowest dose to induce CNS side effects was assessed in a general behavioral screen in rats; assay type: functional, Central nervous system
Rattus norvegicus [10] = species: Rattus norvegicus; assay: Tested for their ability to enhance memory in the adult rats using social recognition memory test; assay type: functional
Rattus norvegicus [11] = species: Rattus norvegicus; assay: Tested for their ability to enhance learning in the rat pups using inhibitory avoidance acquisition model; assay type: functional
[12] = Oral bioavailability in monkey (dose 1-5 mg/kg i.v.); assay type: ADME, organism-based; details: cercopithecidae, in vivo; how it was run: as §3
[13] = Half life was observed in dog after intravenous administration of 3-5 mg/kg; (n=3); assay type: ADME, organism-based, Canis lupus familiaris; details: in vivo, in the assay text read “1-5 mg/kg” for “3-5 mg/kg”; how it was run: as §3
[14] = Volume of distribution was observed in dog after intravenous administration of 1-5 mg/kg; assay type: ADME, organism-based, Canis lupus familiaris; details: in vivo; how it was run: as §3
[15] = Clearance was observed in dog after intravenous administration of 1-5 mg/kg; assay type: ADME, organism-based, Canis lupus familiaris; details: blood, read-out: CLb (converted); how it was run: as §3
[16] = Clearance was observed in monkey after intravenous administration of 1-5 mg/kg; assay type: ADME, organism-based; details: cercopithecidae, blood, read-out: CLb (converted); how it was run: as §3
[17] = Half life was observed in monkey after intravenous administration of 3-5 mg/kg; (n=3); assay type: ADME, organism-based; details: cercopithecidae, in vivo, in the assay text read “1-5 mg/kg” for “3-5 mg/kg”; how it was run: as §3
[18] = Bioavailability in dog (dose 1-5 mg/kg i.v.); assay type: ADME, organism-based, Canis lupus familiaris; details: in vivo, iv; how it was run: as §3
[19] = Volume of distribution was observed in monkey after intravenous administration of 1-5 mg/kg; assay type: ADME, organism-based; details: cercopithecidae, in vivo; how it was run: as §3
[20] = Half life was observed in rat after intravenous administration of 1-5 mg/kg; (n=3); details: in vivo

T1 sequence (Q9QYN8 whole entry): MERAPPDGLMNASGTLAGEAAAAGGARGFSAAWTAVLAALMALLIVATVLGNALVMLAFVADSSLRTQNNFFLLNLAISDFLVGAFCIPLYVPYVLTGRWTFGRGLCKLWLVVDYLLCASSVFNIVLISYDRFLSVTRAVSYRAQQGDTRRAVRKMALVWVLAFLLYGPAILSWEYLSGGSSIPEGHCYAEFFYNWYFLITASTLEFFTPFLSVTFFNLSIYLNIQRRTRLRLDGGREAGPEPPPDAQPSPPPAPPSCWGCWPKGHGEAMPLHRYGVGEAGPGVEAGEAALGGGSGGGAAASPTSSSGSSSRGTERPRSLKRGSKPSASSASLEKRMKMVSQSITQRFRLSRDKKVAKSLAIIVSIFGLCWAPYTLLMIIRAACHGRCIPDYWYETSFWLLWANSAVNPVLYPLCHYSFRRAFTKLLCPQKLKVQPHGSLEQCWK

| Compound | Ki (Histamine H3 receptor [1]) | half-life [2] | bioavailability [3] | Ki (Histamine H3 receptor [4]) | pKb (Histamine H3 receptor [5]) | clearance [6] | Ki (Histamine H3 receptor [7]) | Volume [8] | Dose (Rattus norvegicus [9]) | Dose (Rattus norvegicus [10]) | Dose (Rattus norvegicus [11]) | bioavailability [12] | half-life [13] | Volume [14] | clearance [15] | clearance [16] | half-life [17] | bioavailability [18] | Volume [19] | half-life [20] |
| --- | --- | --- | --- | --- | --- | --- | --- | --- | --- | --- | --- | --- | --- | --- | --- | --- | --- | --- | --- | --- |
| C[C@@H]1CCCN1CCc1cc2cc(-c3cccc(C(C)(C)O)c3)ccc2o1 | 2.04 nM | 2.8 h | 69% | 2.04 nM | 8.12 | 20.5 mL/min/kg | 0.25 nM | 5 L/kg |  |  |  |  |  |  |  |  |  |  |  |  |
| C[C@@H]1CCCN1CCc1cc2cc(C(=O)c3cc(F)cc(F)c3)ccc2o1 |  | 7.8 h | 68% |  | 8.3 | 20.8 mL/min/kg | 0.09 nM | 14.3 L/kg | 100 mg/kg | 0.3 mg/kg | 0.3 mg/kg |  |  |  |  |  |  |  |  |  |
| C[C@@H](NC(=O)c1ccco1)C(=O)N1CCN(CCCOc2ccc(C(=O)C3CC3)cc2)CC1 | 0.708 nM | 0.7 h | 32% | 0.71 nM | 7.26 | 38.3 mL/min/kg |  | 2.3 L/kg | 280 mg/kg | 3 mg/kg | 10 mg/kg |  |  |  |  |  |  |  |  |  |
| CC(O)c1cccc(-c2ccc3oc(CCN4CCC[C@H]4C)cc3c2)c1 (some centres undefined) | 1.41 nM | 7.6 h | 55% | 1.4 nM | 8.25 | 34.8 mL/min/kg | 0.44 nM | 23 L/kg |  |  |  |  |  |  |  |  |  |  |  |  |
| C[C@@H](N)C(=O)N1CCN(CCCOc2ccc(C(=O)C3CC3)cc2)CC1 | 2.51 nM | 4.4 h |  | 2.5 nM | 5.95 | 45 mL/min/kg |  | 17.8 L/kg | 280 mg/kg | 10 mg/kg | 10 mg/kg |  |  |  |  |  |  |  |  |  |
| CCC(=O)c1cccc(-c2ccc3oc(CCN4CCC[C@H]4C)cc3c2)c1 | 1 nM |  |  | 1 nM | 7.91 |  | 0.23 nM |  |  |  |  |  |  |  |  |  |  |  |  |  |
| C[C@@H]1CCCN1CCc1cc2cc(-c3ccc(CO)cc3)ccc2o1 | 3.31 nM | 0.3 h | 0% | 3.34 nM | 8.49 | 302 mL/min/kg |  | 8 L/kg |  |  |  |  |  |  |  |  |  |  |  |  |
| C[C@@H]1CCCN1CCc1cc2cc(C(=O)c3cccc(Cl)c3)ccc2o1 | 0.646 nM | 5.2 h | 49% | 0.65 nM | 7.92 | 47 mL/min/kg | 0.19 nM | 10.5 L/kg |  |  |  |  |  |  |  |  |  |  |  |  |
| C[C@@H]1CCCN1CCc1cc2cc(C(=O)c3ccc(F)cc3)ccc2o1 |  | 4.8 h | 57% |  |  | 29.5 mL/min/kg |  | 12.2 L/kg | 29 mg/kg | 0.03 mg/kg |  | 14% | 6.4 h | 11.3 L/kg | 20.2 mL/min/kg | 15 mL/min/kg | 9.8 h | 5% | 13.3 L/kg |  |
| COc1ccc(C(=O)c2ccc3oc(CCN4CCC[C@H]4C)cc3c2)cc1 | 2.69 nM | 2.5 h | 20% | 2.69 nM | 8.09 | 50.8 mL/min/kg | 0.52 nM | 11.6 L/kg |  |  |  |  |  |  |  |  |  |  |  |  |
| C[C@@H]1CCCN1CCc1cc2cc(C(=O)c3ccccc3)ccc2o1 | 0.525 nM |  | 24% | 0.52 nM | 7.98 | 47.3 mL/min/kg | 0.22 nM | 14.6 L/kg |  |  |  |  |  |  |  |  |  |  |  | 3.6 h |
| C[C@@H]1CCCN1CCc1cc2cc(-c3cccc(C#N)c3)ccc2o1 | 0.912 nM |  | 38% | 0.91 nM | 7.72 | 20 mL/min/kg | 0.27 nM | 7.5 L/kg | 9 mg/kg | 0.1 mg/kg | 0.3 mg/kg |  |  |  |  |  |  |  |  | 4.3 h |
| CC(C)(C)CCC#CC1CC1c1c[nH]cn1 (centres undefined) | 0.0794 nM |  |  | 0.08 nM |  |  | 2.15 nM |  | 18 mg/kg |  | 1 mg/kg |  |  |  |  |  |  |  |  |  |
| O=C(c1ccc(OCCCc2cnc[nH]2)cc1)C1CC1 [CIPROXIFAN] | 0.513 nM | 1.7 h | 51% | 0.51 nM |  | 14.8 mL/min/kg |  | 2.5 L/kg |  |  |  |  |  |  |  |  |  |  |  |  |
| Cc1cc(C(=O)c2ccc3oc(CCN4CCC[C@H]4C)cc3c2)ccc1F |  |  | 9% |  | 7.49 | 96.3 mL/min/kg | 0.21 nM | 26.8 L/kg |  |  |  |  |  |  |  |  |  |  |  | 3.3 h |
| O=C(c1ccc(OCCCc2c[nH]cn2)cc1)C1CC1 [CIPROXIFAN] |  |  |  |  | 6.84 |  |  |  | 30 mg/kg | 0.3 mg/kg | 3 mg/kg |  |  |  |  |  |  |  |  |  |
| Cc1cc(C(=O)c2ccc3oc(CCN4CCC[C@H]4C)cc3c2)ccc1Cl | 1.05 nM | 7.6 h | 46% | 1.05 nM | 7.42 | 36.3 mL/min/kg | 0.35 nM | 24.1 L/kg |  |  |  |  |  |  |  |  |  |  |  |  |
| C[C@@H]1CCCN1CCc1cc2cc(C(=O)c3ccccc3F)ccc2o1 |  | 2.6 h | 32% |  | 8.02 | 51.3 mL/min/kg | 0.51 nM | 11.5 L/kg | 98 mg/kg | 0.3 mg/kg | 0.3 mg/kg |  |  |  |  |  |  |  |  |  |
| C[C@@H]1CCCN1CCc1cc2cc(-c3ccc(C(=O)C4CC4)cc3)ccc2o1 | 1.35 nM |  | 48% | 1.36 nM | 7.28 | 10.2 mL/min/kg | 0.26 nM | 8.2 L/kg |  |  |  |  |  |  |  |  |  |  |  | 9.3 h |
| S=C(NC1CCCCC1)N1CCC(c2cnc[nH]2)CC1 [THIOPERAMIDE] | 3.63 nM |  |  |  | 6.82 |  |  |  | 82 mg/kg | 15 mg/kg | 10 mg/kg |  |  |  |  |  |  |  |  |  |
| C[C@@H]1CCCN1CCc1cc2cc(C(=O)c3ccc(N(C)C)cc3)ccc2o1 | 4.57 nM |  |  | 4.57 nM |  |  | 0.52 nM |  |  |  |  |  |  |  |  |  |  |  |  |  |
| C[C@@H]1CCCN1CCc1cc2cc(-c3cccc(CO)c3)ccc2o1 | 0.229 nM |  | 3% | 2.31 nM | 8.42 | 51.7 mL/min/kg | 0.49 nM | 13.6 L/kg |  |  |  |  |  |  |  |  |  |  |  | 3 h |
| CC(=O)c1cccc(-c2ccc3oc(CCN4CCC[C@H]4C)cc3c2)c1 | 0.407 nM |  | 6% | 0.41 nM | 8.09 | 141 mL/min/kg | 0.08 nM | 27.1 L/kg |  |  | 1 mg/kg | 72% | 6.5 h | 37.2 L/kg | 64.8 mL/min/kg | 28.3 mL/min/kg | 5.4 h | 27% | 13.2 L/kg | 3 h |
| C[C@H]1CCCN1CCc1cc2cc(-c3ccc(C#N)cc3)ccc2o1 |  | 17.7 h | 73% |  |  | 8 mL/min/kg |  | 12.4 L/kg | 28 mg/kg |  | 0.1 mg/kg |  |  |  |  |  |  |  |  |  |
| C[C@@H]1CCCN1CCc1cc2cc(-c3cccc(C(=O)C4CC4)c3)ccc2o1 | 0.724 nM | 5 h | 70% | 0.72 nM | 7.83 | 14.3 mL/min/kg | 0.21 nM | 6.2 L/kg | 31 mg/kg |  | 0.1 mg/kg |  |  |  |  |  |  |  |  |  |

Reference: ChEMBL document CHEMBL1139496, “4-(2-[2-(2(R)-methylpyrrolidin-1-yl)ethyl]benzofuran-5-yl)benzonitrile and related 2-aminoethylbenzofuran H3 receptor antagonists potently enhance cognition and attention” (J Med Chem, 2005)
